# APP 5UTR inh = APP translation inhibition; SH-SY5Y APP 5'UTR-luciferase reporter, luminescence; inhibition, % at 2 µM; 0.82% of 190,000 active;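 active means inhibition above a set limit, derived from the sample mean plus 3 SD, cut at about 45% in these data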
# b-catenin transl = beta-catenin nuclear translocation modulation; 0.3% of 190,000 active; nuclear translocation activity, % at 5 µM; HeLa beta-catenin nuclear translocation, immunofluorescence imaging;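 active means nuclear translocation activity above 50% at 5 µM, with a well cell count of 50 or more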;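 further: per-cell ratio of nuclear to cytoplasmic median beta-catenin stain intensity; plate controls were DMSO negative control for no effect and GSK-3 inhibitor IX positive control for full effect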
#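 Assay system: human HeLa cells, native beta-catenin; doses: 5 µM primary, 0.02–20 µM confirmation; incubation: compound treatment 24 h, 37°C, 5% CO2; technique: fluorescence imaging of beta-catenin antibody stain plus DAPI; measure: % activation, nuclear-to-cytoplasmic median beta-catenin signal ratio per cell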
# Ba/F3 V617F tox = loss of viability in JAK2V617F-driven Ba/F3 cells | Ba/F3 EpoR-JAK2V617F viability, ATP luminescence | 1.1% of 220,000 active | inhibition, % at 5.6 µM | AID 1446;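 active means inhibition above the campaign mean plus 3 SD over all tested compounds, cut at about 24% in these data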;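 further: cytokine-independent growth of Ba/F3 cells driven by EpoR plus mutant JAK2; 0% = DMSO-treated cells and 100% = JAK inhibitor I control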
# BaF3 tox = counter-screen for JAK2V617F inhibitors: parental Ba/F3 viability inhibitors | CellTiter-Glo ATP luminescence | inhibition, % at 5.6 µM | 1.1% of 220,000 active | AID 1486;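 active means inhibition above a per-campaign cutoff, the mean inhibition of all tested compounds plus 3 SD, cut at about 27% in these data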;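 further: 0% = DMSO wells and 100% = JAK Inhibitor I control wells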
# Lmaj promast = inhibitors of Leishmania major promastigote growth; Leishmania major promastigotes, resazurin fluorescence viability; inhibition, % at 10 µM; 9% of 200,000 active; AID 1063; in the data active means inhibition above about 50%;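 further: promastigotes grown with compound for 44 hours at 28 °C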
# MT stabilizer = microtubule stabilizers in HeLa cells; HeLa tubulin immunostaining HCS, 24 h; share of cells brighter than vehicle mean+2SD; 0.83% of 200,000 active; AID 2205; % tubulin-high responders, % at 10 µM;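 active means plate Z-score above 3 for both tubulin-high and condensed-nucleus cell shares, with cell loss under 80%, at 10 µM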;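 further: anti alpha tubulin signal scored within the nucleus-defined area of each cell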
# * hit, by the source's call; . = not tested or not shown. The list is not random: actives were taken first. Their share in the collection is about 9.6%.
SMILES,APP 5UTR inh,b-catenin transl,Ba/F3 V617F tox,BaF3 tox,Lmaj promast,MT stabilizer
CN1CC(c2ccccc2)C2(SC(=S)N(Cc3ccco3)C2=O)C12C(=O)Nc1ccccc12 (centres undefined),35,-4,2,7,98*,3
Cc1cccc(NNC(=O)c2c(F)cccc2Cl)c1,.,0,1,-4,.,.
Cn1cccc1/C=C(/C#N)c1ccc(F)cc1,-7,0,-2,2,10,4
O=C(/C=C/c1ccc(Cl)cc1)NCc1cccs1,-4,.,0,5,53*,5
Cc1ccc(N=Nc2c(C)[nH]n(C(N)=S)c2=O)cc1,-48,-4,-2,8,29,2
O=C(NCCc1c[nH]c2ccccc12)Nc1cccc2ccccc12,-4,-2,-4,2,-3,1
Cc1nc2ccccc2n1S(=O)(=O)c1ccc(Br)cc1,-3,-2,-4,0,70*,4
Cc1ccc2nc(Nc3ccc4[nH]c(=O)[nH]c4c3)c(-n3nc(C)cc3C)nc2c1,-34,.,-1,-1,18,3
COCCCNC(=S)Nc1ccc(CC(=O)O)cc1,2,0,-3,4,7,2
CCc1ccc(NC(=O)CN(N=Nc2nonc2C)c2nonc2C)cc1,2,-2,-2,5,21,3
Cc1ccc(C)c(S(=O)(=O)N2C(=S)NC(=O)C2CC(C)C)c1 (centres undefined),77*,-2,-2,3,-3,1
CCN(CC)CCOC(=O)c1c(C)oc2ccc(OC)cc12,-18,-1,-4,3,100*,5
CCCCC(=O)Nc1ccc(C(=O)NNC(=S)NC(=O)c2cccs2)cc1,12,-1,-4,1,62*,5
Cc1ccc(C)c(N=Nc2nc3ccccc3n2C)c1,-161,2,-4,1,83*,1
C[n+]1ccccc1COc1ccc(C(C)(C)C)cc1,1,.,73*,68*,-2,7
O=C(NC12CC3CC(CC(C3)C1)C2)c1ccccc1,-1,-1,1,4,-6,2
CC(C)c1[nH]nc2c1C(C(C)C)C(C#N)=C(N)O2 (centres undefined),-17,-6,0,1,69*,6
CCOC(=O)c1ccc2nc(NC(=O)C(C)C)sc2c1,-122,11,-2,1,1,4
CSc1ccccc1-n1nnnc1SCC(=O)Nc1ccccc1C,.,-11,-2,1,19,3
NC(=O)COC(=O)c1ccccc1Nc1ccc(SC(F)F)cc1,-6,2,-4,2,-7,4
Cc1cccc(Oc2ncnc(N)c2[N+](=O)[O-])c1C,4,-2,-2,5,-4,5
Cn1nccc1C(=O)Nc1ccn(C23CC4CC(CC(C4)C2)C3)n1,-20,-3,-4,2,53*,4
CC(=O)NC1=NN(C(C)=O)C(C)(c2cccs2)S1 (centres undefined),5,2,62*,62*,0,39*
O=C(Cn1cnc2ccccc21)Nc1ccc(SC(F)F)cc1,15,4,36*,50*,10,2
O=c1cc(CSc2nnc(C3CC3)n2Cc2ccccc2)nc2sccn12,-4,-5,-4,-4,-5,6
SMILES,APP 5UTR inh,b-catenin transl,Ba/F3 V617F tox,BaF3 tox,Lmaj promast,MT stabilizer
Cc1ccccc1N1CC(O)(c2cccs2)[N+]2=C1CCCC2 (centres undefined),-4,1,7,6,16,4
CCc1ccc(/C=C(\Cl)c2nc3cc(Cl)ccc3c(=O)[nH]2)cc1,5,3,-2,4,2,3
Cc1nn(C)c(Oc2ccccc2)c1CCNS(=O)(=O)c1ccc(Cl)cc1,.,-2,-2,5,9,3
O=C(C1=C[C@H](C2CCCCC2)C[C@H](OCCCCO)O1)N1CCN(Cc2ccc3c(c2)OCO3)CC1,3,-1,0,-1,97*,3
COc1cc(COCC(O)CN2CCN(CCN3C(=O)c4cccc5cccc(c45)C3=O)CC2)cc(OC)c1OC (centres undefined),-12,-4,5,4,13,3
CCOC(=O)c1cc2c(=O)n3ccccc3nc2n(CC(C)C)c1=NC(=O)c1ccco1,3,2,4,1,43,3
Cc1ccc(C)c(OCC(O)CN2CCN(CCN3C(=O)c4cccc5cccc(c45)C3=O)CC2)c1 (centres undefined),21,-1,6,10,100*,3
Clc1ccc(CN2C3=NCCN3c3ccccc32)cc1Cl,-3,2,4,5,65*,3
Cc1c(N=C/C=C2/N(C)c3ccccc3C2(C)C)c(=O)n(-c2ccccc2)n1C,4,6,4,5,13,4
COc1ccc(C(=O)N/N=C/c2cccc3cccnc23)cc1,-18,4,-1,-3,97*,2
CN(C)C(CNC(=O)c1ccc2c(=O)n(-c3ccccc3F)c(=S)[nH]c2c1)Cc1ccccc1 (centres undefined),-14,2,7,8,-1,3
O=S(=O)(NCC(c1cccnc1)N1CCN(c2ccccc2F)CC1)c1cccs1 (centres undefined),-15,-4,1,3,78*,4
O=S(=O)(CCc1ccncc1)C1Cc2cccc3cccc1c23 (centres undefined),.,0,-1,-1,.,.
CCc1cc2c(COC(=O)c3c(C)noc3C)cc(=O)oc2cc1O,4,-3,0,3,86*,3
C/C(=N\NC(=S)Nc1ccc(C)c(C)c1)c1ccc(N2CCOCC2)cc1,0,-2,0,-2,3,3
O=C1C=Cc2ccccc2/C1=C/c1[nH]c(=O)[nH]c1O,.,2,-4,-1,.,.
CCCCNS(=O)(=O)c1ccc(NC(=O)C(Sc2ccccc2)c2ccccc2)cc1 (centres undefined),-5,-3,-1,4,79*,2
CCCC(=O)NCCCc1nc2ccccc2n1CC,-4,0,2,8,1,4
O=C1N/C(=N\N=C\c2cccs2)SC1Cc1ccc(Cl)cc1 (centres undefined),-5,1,-1,3,-5,4
Cc1ccc(C)c2nc3sc(C(=O)O)cc3cc12,11,2,2,5,1,2
COc1ccc([N+](=O)[O-])cc1N(CC(=O)NCCC1=CCCCC1)S(C)(=O)=O,-7,-3,-6,-2,71*,3
O=C1C=CC(=O)C(C2=C3C(=O)N(CCc4ccccc4)CC(=O)N3CCC2)=C1,65*,.,-5,-1,-6,3
CCc1ccc(Nc2cc(=O)n(C3CCCCC3)c(=O)[nH]2)cc1,-20,.,-2,2,5,3
CCOC(=O)CNc1nc(Cl)nc(Nc2ccc(C)cc2)n1,.,0,2,1,.,.
Cc1cc(C)n(CC(=O)O)n1,-6,2,2,-5,-2,2
O=C(/C=C/c1ccc(Cl)cc1Cl)Nc1ccc(CN2CCOCC2)cc1,-10,4,-1,9,70*,5

# From PubChem BioAssay
